Runt-SMMHC FRET – inhibitors of human RUNX1 Runt domain binding to CBFb-SMMHC; Q01196+Q13951; Cerulean-Runt/Venus-CBFb-SMMHC FRET ratio 530/480, 1 h; inhibition, % at 20 µM; 220,000 compounds, 0.74% hits;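 active = mean inhibition across duplicate retests at 20 µM reaching about 50%, limit read from the data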;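 also: inhibitors lower the FRET ratio by blocking Runt binding to CBFb-SMMHC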
Target sequence (Q01196 whole entry, looked up, the tested form may be a part): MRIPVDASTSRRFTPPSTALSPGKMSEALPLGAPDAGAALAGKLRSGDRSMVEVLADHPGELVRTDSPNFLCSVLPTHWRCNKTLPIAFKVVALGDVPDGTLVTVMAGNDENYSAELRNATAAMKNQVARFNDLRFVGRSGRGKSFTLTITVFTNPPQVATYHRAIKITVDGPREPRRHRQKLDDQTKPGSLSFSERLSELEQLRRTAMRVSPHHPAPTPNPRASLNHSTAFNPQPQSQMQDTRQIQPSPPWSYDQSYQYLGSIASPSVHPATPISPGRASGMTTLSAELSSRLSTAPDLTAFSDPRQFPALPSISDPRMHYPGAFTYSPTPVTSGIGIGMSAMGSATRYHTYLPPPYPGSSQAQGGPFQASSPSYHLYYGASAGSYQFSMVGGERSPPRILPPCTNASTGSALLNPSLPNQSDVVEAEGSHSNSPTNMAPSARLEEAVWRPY
Target sequence (Q13951 whole entry, looked up, the tested form may be a part): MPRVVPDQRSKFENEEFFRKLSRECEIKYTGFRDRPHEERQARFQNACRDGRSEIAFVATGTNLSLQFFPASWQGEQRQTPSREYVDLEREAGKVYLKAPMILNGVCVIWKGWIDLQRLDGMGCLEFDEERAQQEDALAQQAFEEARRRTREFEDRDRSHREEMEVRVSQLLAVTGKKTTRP
Hck Nef HTS – blocks Nef-activated human Hck kinase; P08631; Recombinant Hck-YEEI plus Nef, Z-Lyte FRET kinase assay; inhibition, % at 20 µM; 220,000 compounds, 0.68% hits; AID 463187;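 active = Hck-Nef kinase inhibition above about 50%, limit read from the data; inactive = inhibition below that limit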
Runt-CBFb FRET – Runt domain-CBFb interaction inhibition; inhibition, % at 20 µM; 220,000 compounds, 0.46% hits; AID 1496; Q01196+Q13951; Cerulean-Runt/Venus-CBFb FRET ratio 530/480, 1 h;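 active = inhibition over about 50% at 20 µM in the single-dose screen, limit read from the data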
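Assay system: Cerulean-Runt domain fusion protein, energy donor; Signal: fluorescence energy transfer, 422 nm excitation, 530/480 nm emission; Timing: 1 h compound exposure, room temperature; Control set: unlabeled CBFb; Medium: Tris buffer pH 7.5 with salts and BSA; Compound: single test concentration of 20 µM, 1% DMSO final; Probe or stimulus: Venus-CBFb 100 nM.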
RanGTP-Impb inh – disruptors of Ran-importin-beta complex formation – biochemical, FRET, CFP-Ran, YFP-importin-beta, homogeneous, primary screen. cell-free CFP-Ran/YFP-importin-beta FRET ratio. inhibition, % (test concentration not listed). 300,000 compounds, 1.1% hits;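 active = more than half of the replicate wells show a fall in the fluorescence ratio signal beyond about 16%, limit read from the data, passing the limit was not always enough; inconclusive = exactly half of the replicate wells pass the set limit; inactive = fewer than half of replicates pass the limit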
Numbers stand for hits; 0 = inactive; ? = inconclusive; - = no result given. An excerpt weighted towards active compounds, which were near 1.8% of everything screened.

SMILES	Runt-SMMHC FRET	Hck Nef HTS	Runt-CBFb FRET	RanGTP-Impb inh
Cc1ccccc1NC(=O)COC(=O)c1cc(=O)c2ccccc2o1	0	0	0	0
O=C(COC(=O)C1CC2C=CC1C2)Nc1ccccc1F (stereo unspecified)	0	0	0	0
CCOC(=O)N1CCN(c2nc(-c3ccccc3)c3cc(C)ccc3n2)CC1	-	-	-	18
CCOCCCn1c(=NC(=O)c2cccs2)c(C#N)cc2c(=O)n3ccccc3nc21	81.2	0	85.6	105.0
CCn1c(SCC(=O)N2CCc3ccccc3C2)nc2sc(C)c(C)c2c1=O	0	0	0	0
Cn1c2ccccc2c(=O)c2cc(C#Cc3ccccn3)ccc21	-	-	-	147
COc1ccc(C2C(C#N)=C(N)Oc3cc(O)ccc32)cc1Cl (stereo unspecified)	-	-	-	59.1
CCC(=O)Nc1cc(C)c(NC(=O)CCc2ccccc2)cn1	89	0	0	40
CCN1CCc2c(sc(NC(=O)c3ccc(S(=O)(=O)N4CCCCCC4)cc3)c2C(=O)NC)C1	-	-	-	57
CC(=O)c1cccc(NC(=O)C(C)OC(=O)CCCN=C2NS(=O)(=O)c3ccccc32)c1 (stereo unspecified)	-	-	-	0
CCCCNC(=O)C(C#N)c1nc2ccccc2nc1N1CCCC1 (stereo unspecified)	67	0	0	34
Cn1cc(CN2CCC(C(=O)N3CCCCC3)CC2)c(-c2ccccc2F)n1	0	0	0	0
O=C(OC1CCCCC1=O)c1ccc(F)c(S(=O)(=O)N2CCOCC2)c1 (stereo unspecified)	-	-	-	0
O=Cc1cn(-c2ccccc2)nc1-c1cc2c(ccc3ccccc32)oc1=O	0	0	0	-
CC(=O)c1ccc2c(c1)c(C#N)c1ccccc1[n+]2[O-]	-	-	-	68.3
COCCN1C=C(C(=O)OC)C(c2ccccc2Cl)C(C(=O)OC)=C1	86.0	153.1	64.4	58.5
COC(=O)C1=CN(C2CC2)C=C(C(=O)OC)C1c1ccccc1OC	0	0	105.0	32.0
CN1CCN(c2nc3ccccn3c(=O)c2C=O)CC1	-	-	-	100
O=C(c1cc(C(=O)N2CCOCC2)c2nc3ccccc3n2c1)c1cc(Cl)cc(Cl)c1O	0	0	0	0
Cc1nc(SCCOc2ccccc2F)[nH]c(=O)c1Cc1ccccc1	0	0	0	0
O=C1C(=O)N(CCCO)C(c2ccc(Br)cc2)/C1=C(\O)c1ccc(Br)cc1 (stereo unspecified)	-	-	-	0
c1ccc(C(c2c[nH]c3ccccc23)c2c[nH]c3ccccc23)nc1	0	0	0	52
NS(=O)(=O)c1ccc(NC(=S)NC2CCCCCC2)cc1	0	0	0	0
O=C(NCCCO)c1ccc2[nH]c3c(c2c1)CCCC3	0	0	0	0
O=C(NCc1ccco1)c1ccc2nc3sc4c(c3c(=O)n2c1)CCCC4	63.3	0	63.4	62.4
SMILES	Runt-SMMHC FRET	Hck Nef HTS	Runt-CBFb FRET	RanGTP-Impb inh
CC(C)(C)C(=O)CSc1nc2c(c(-c3cccs3)c1C#N)CCC2	0	0	0	62
O=c1oc2c(CN3CCOCC3)c(O)c(Cl)cc2c2c1CCC2	176.4	157.8	103.9	-
O=C(OC1CCCCC1)c1ccc2c(c1)C1C=CCC1C(C(=O)O)N2 (stereo unspecified)	0	77.0	0	-
CCNC(=O)CCSc1nnc(-c2ccco2)o1	0	0	0	0
COCCn1c(-c2cccs2)nc2nc3ccccc3nc21	87	0	0	0
Cc1ccc(S(=O)(=O)C(C#N)c2nc3ccccc3nc2N2CCN(C)CC2)cc1C (stereo unspecified)	0	0	0	93.5
COc1ccc(CCn2c(N)c(C#N)c3nc4ccccc4nc32)cc1OC	0	0	0	0
CCCCn1c(CNC(C)=O)nc2ccccc21	0	0	0	0
CCN(CC)c1cc(C)c(C#N)c2nc3ccccc3n12	90.1	0	55.0	31.9
CN(C)c1ccc(C2C3C(=O)NC(=O)C3ON2c2ccc(Cl)cc2)cc1 (stereo unspecified)	0	0	0	22
CCCCCCNC(=O)N[C@H](C(=O)NCCC[C@H]1CN2C(=NC[C@H]2C)N1CCC(c1ccccc1)c1ccccc1)C(C)O (stereo partly specified)	61.8	0	0	-
Cc1ccc2nc(NCCCN3CCOCC3)c(C=NCCCN3CCOCC3)c(=O)n2c1	66.3	0	76.2	39.2

Screening results from PubChem.
